Experimental data: the EternaBench riboswitch data

Test system: MS2 coat protein
Assay: apparent Kd, MS2 coat protein; higher = weaker binding; RNA-MaP array; FMN 200 µM where present
Summary of the method: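 Binding was read on Illumina sequencing-chip clusters where stalled E. coli RNA polymerase had transcribed each design. A titration of SNAP-549-labelled MS2 coat protein began at 0.7 or 1.5 nM and doubled to 3 µM, once without ligand and once with constant ligand, in 100 mM Tris-HCl pH 7.5, 80 mM KCl, 4 mM MgCl2, BSA, DTT, yeast tRNA and Tween-20. The apparent Kd is the median of filtered per-cluster binding-curve fits, based on green signal normalised to red-channel RNA signal and control-cluster median Fmax.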

[1] = designed as: OFF switch for flavin mononucleotide, no ligand
[2] = ligand present: flavin mononucleotide, designed as: OFF switch for flavin mononucleotide
[3] = designed as: ON switch for flavin mononucleotide, no ligand
[4] = ligand present: flavin mononucleotide, designed as: ON switch for flavin mononucleotide

| Sequence | apparent Kd [1] [nM] | apparent Kd [2] [nM] | apparent Kd [3] [nM] | apparent Kd [4] [nM] |
| --- | --- | --- | --- | --- |
| UAAUAAAACGAUCGGCGAUCCAUACAUGAGGAUCACCCAUGUAGAAGGCACUCUACAAAGUAGAGUGAGGAUAUACGAGAUCGA | 7.85 | 105 |  |  |
| UAAUAAUAAUAAUACCAGUUUACAUGAGGAUCACCCAUGUAUAAGGAUAUGCAGUGGAAUACACUGCAGAAGGUAUACAUCUGG | 18.8 | 35.9 |  |  |
| UAAUAAUUAUGAGGAUAUAUACAACAUGAGGAUCACCCAUGUACCCAUGUAGUAGAAGGCAUAUUUUUAGUUAAUAACACAACU |  |  | 71.3 | 30 |
| UAAUCGUUGCAGAAGGUUAUUAUUAUAUCGUGUCACUUAACAUGAGGAUCACCCAUGUUUUUGAUGAAGGAUAUGCAACGGUAG | 6.74 | 6.83 |  |  |
| UAAUCGUUGCAGAAGGUUAUUAUUUUAUCGUGUCUCUUAACAUGAGGAUCACCCAUGUUUUUGAUGAAGGAUAUGCAACGGUAG | 7.54 | 7.09 |  |  |
| UAAUCGUUGCAGAAGGUUAUUUUUUUAACAAGUCUCUUAACAUGAGGAUCACCCAUGUUUUUGAUGAAGGAUAUGCAACGGUAG | 5.89 | 6.15 |  |  |
| UAAUCUCAGAUAGGAUAUAUAGGAUAACUUAAGACCUAACAUGAGGAUCACCCAUGUGAUUAUUCGUAGAAGGAUCAAUGACCC |  |  | 189 | 200 |
| UAAUCUCAGAUAGGAUAUAUAGGAUGAUUUAAGACUGAACAUGAGGAUCACCCAUGUGAUUAUCUGUAGAAGGAUCAAUUACCC |  |  | 392 | 351 |
| UAAUUAAGUGUGAGGAUAUGCUGGUCCUUGGAUCAGCAGAAGGCACAUGAGGAUCACCCAUGUAAAUUAUUUAU | 103 | 437 |  |  |
| UAAUUAAGUGUGAGGAUAUGCUGGUCCUUGGAUCAGCAGAAGGCACAUGAGGAUCACCCAUGUAAUUUAUAUAU | 98.2 | 485 |  |  |
| UAAUUUAACAAGAAGGCUAACAUGAGGAUCACCCAUGUUGUACAUGGAUAUAGAGGAUAUUGCUAAUAAUUAUUUAUCAUAAUU | 24.2 | 19.2 |  |  |
| UACAUCACGUAAGGAUAUACACGGGUUUCAAGAGUAGAAGGUACAAACAUGAGGAUCACCCAUGUAGACAUGGUUAAUAUUGUA |  |  | 54.3 | 40.6 |
| UACAUGUGAGGAUAUGUACGAAGCCCGGCUGGGCCUCGCAGGCAGAAGGCACAUGAGGAUCACCCAUGUGACCG | 15.9 | 53.4 |  |  |
| UACGCCAGUGAGAAGGCAUGUUCACAUGAGGAUCACCCAUGUAUACUCAUGAGGAUAUCAAAUGCGGACCAAAAUAAAAUUUGA |  |  | 313 | 22.2 |
| UACGUACAGAAGUACGCCGGGUCCAGAAGGGACAUGAGGAUCACCCAUGUACCGUUGAUUGCUUGUCAGGAUAUGGACCCGGCC | 7.1 | 27.4 |  |  |
| UACUCAUGUGAGAAGGGACGUAUCUCCAUGAGGGUAGGGCUAUUAGAGAAGUCAGGAUAUCACAUGAGGAUCACCCAUGUGACG | 6.92 | 7.02 |  |  |
| UACUGGUGUGAGAAGGGACAUAUCUCCAUGAGGGCAGGGCGAUUAGAGAAGUCAGGAUAUCACAUGAGGAUCACCCAUGUGACA | 8.14 | 8.51 |  |  |
| UACUUCCGAGGAUAUACAUGAGGAUCACCCAUGUGCUUCAGCAUCUAAUGAUGCAUGGGUAGAAGGCGGUAGUU | 58.5 | 68.1 |  |  |
| UAGAAGUCAGGAUAUGCAUGGCGGGACUUGCGUCGUGGCGUGCAGAAGGGACAUGAGGAUCACCCAUGUAAAGA | 56.1 | 53.4 |  |  |
| UAGAAUCGAGGAUAUACAUGAGGAUCACCCAUGUGUGGCCAUUUGGUGUGGUCGUCAGGUAGAAGGCGAUUACA | 160 | 15.6 |  |  |
| UAGAAUCGAGGAUAUACAUGAGGAUCACCCAUGUGUUGCCGCAUGAUGUGAUCGUCAGGUAGAAGGCGAUUAUA | 25.4 | 18.7 |  |  |

| Sequence | apparent Kd [1] [nM] | apparent Kd [2] [nM] | apparent Kd [3] [nM] | apparent Kd [4] [nM] |
| --- | --- | --- | --- | --- |
| UAGAUGGGAGGAUAUGCGUAGAUGCGGAUUCGUGUGGUGCUACAUGAGGAUCACCCAUGUAGAAGGCCCGUCUU | 14.4 | 22 |  |  |
| UAGAUGUGAGGAUAUGGUAAAGAUAGAAUGAUGAAAGAACUCCAGAAGGCACAUGAGGAUCACCCAUGUAGAUG | 26.9 | 55 |  |  |
| UAGAUUUAUGUAGGAUAUACAUUUUUUAUGUAUGUAGAAGGACAUGAGGAUCACCCAUGUAAAUAAAUAUUAAAUAUCAUAAUU | 30.4 | 23.8 |  |  |
| UAGCCCGGCCAGAAGGGAGCUAUACAUGAGGAUCACCCAUGUCACUGACUCAGGAUAUGGCGCGCUUGGUAUAAGUAUUCAUGG |  |  | 8.36 | 5.46 |
| UAGGGAGGAGGGAGGGAGACAUGAGGAUCACCCAUGUAAAGUCAGGAUAUUCUCAUAUUAUAUUAGGAGAAGGGAUACAUAUCU | 47.5 | 13.8 |  |  |
| UAGGGCGAGUUAUGUACAAGAUACAUGAGGAUCACCCAUGUGUAGGAUAUGACCCUUAUCGCUGGUCAGAAGGGCACGAGAAUC | 74.1 | 94.2 |  |  |
| UAGGUACAUGAGGAUCACCCAUGUGAGGAUAUAGAUGAAGAUUGCGAGAGGGAGAGGACUAGAAGGCACAGUGG | 33.3 | 36.8 |  |  |
| UAGGUACAUGAGGAUCACCCAUGUGGGUCGGUCACAGGAUAUCGCCGUGGGCCCAGGCGGCGAGAAGGGUGCCGGU |  |  | 277 | 34.8 |
| UAGGUCGACGUAGGAUAUGUAGGAUAUUCCUACAUGAGGAUCACCCAUGUUGAAAUGGAAGAAGGACAGAAGGACGUUGACCUU |  |  | 56.7 | 13.6 |
| UAGUAGAUCCGAGGAUAUACAAUCCGGAAACGGUACAUGAGGAUCACCCAUGUAGAAGGCGGAUCUACAGGUACUAAAGUACCU | 5.12 | 7.93 |  |  |
| UAUACUUACGAAGGAUAUGGUUACAUGAGGAUCACCCAUGUAUGUAUAUUGAUCUUGUAUUUUAACCAGAAGGUCGUGAGUAUA | 143 | 114 |  |  |
| UAUACUUACGAAGGAUAUGGUUACAUGAGGAUCACCCAUGUAUGUAUGUUGAUCGUGUAUCUUAACCAGAAGGUCGUCACUAUA | 44.9 | 56.5 |  |  |
| UAUAUAAUUAAGAGCUGGAACUCAACAUGAGGAUCACCCAUGUAGGAUAUCAGCACGAUAAGUGCUGAGAAGGACAUCCAGCUC | 16.6 | 17.8 |  |  |
| UAUAUAUAGGCAGGAUAUACAUGUAUAUAUAAUUUUUUAUAUAUUAUUACAUGAGGAUCACCCAUGUAGAAGGGCCAUAUUAUA | 34.8 | 51 |  |  |
| UAUAUAUAGUAAGGAUAUGUAACUAUUUUAUAAACAGAAGGUACUGACAUGAGGAUCACCCAUGUUUUAGUGUGGGCAUGUAGA | 86.7 | 136 |  |  |
| UAUAUAUAGUAAGGAUAUGUAAUUAUUUCAUAAACAGAAGGUACUGACAUGAGGAUCACCCAUGUUUUAGUGUGGGCAUGUAGA | 79.8 | 108 |  |  |
| UAUAUAUAGUAAGGAUAUGUAAUUAUUUUGUAAACAGAAGGUACUGACAUGAGGAUCACCCAUGUUUUAGUGUGGGCAUGUAGA | 117 | 182 |  |  |
| UAUAUAUAGUAAGGAUAUGUAUAUUUUUUAUAAACAGAAGGUACUGACAUGAGGAUCACCCAUGUUUUAGUGUGGGCAUGUAGA | 79.3 | 122 |  |  |
| UAUAUAUAGUAAGGAUAUGUAUUAAAUUUAUAAACAGAAGGUACUGACAUGAGGAUCACCCAUGUUUUAGUGUGGGCAUGUAGA | 99.6 | 148 |  |  |
| UAUAUAUAGUAAGGAUAUGUAUUAAUCUUAUAAACAGAAGGUACUGACAUGAGGAUCACCCAUGUUUUAGUGUGGGCAUGUAGA | 78.1 | 103 |  |  |
